Results of several laboratories.
Compare with care: the assays were run in different laboratories.
Target: Vascular endothelial growth factor receptor 3 (FLT4, Homo sapiens, UniProt P35916)

Structure (SMILES) | assay | conditions | quantity | result
COc1ccc(COc2ccc(Cc3cnc(N)nc3N)cc2OC)cc1 | cell-free assay | 0.5 µM | remaining signal | 105%
CC(=O)N1CCC(c2ccc(C(=O)NC(=N)N)cc2C(F)(F)F)CC1 | cell-free assay, competition with immobilised ligand | 1 µM | remaining binding | 89%
COc1cc2ncnc(Nc3ccc(Oc4ccccc4)c(C)c3C)c2cc1OC | enzyme activity, inhibitor | 1 µM | inhibition | 12%
Cc1cnc(NC2CCOCC2)nc1-n1cnc(C(=O)NC(CN)c2cc(F)cc(Cl)c2)c1 (centres unmarked) | enzyme activity, inhibitor, radiometric | 1 µM | remaining activity | 107%
CCN(CC)c1ccc(C2=NNC(=O)CC2C)cc1[N+](=O)[O-] (centres unmarked) | enzyme activity, inhibitor | 10 µM | remaining activity | 111%
CNC(=O)c1cc2c(Oc3ccc(NC(=O)C4(C(=O)Nc5ccc(F)cc5)CC4)cc3)ccnc2cc1OC | enzyme activity, inhibitor, radiometric | 1 µM | inhibition | 102%
CC[C@H](CO)Nc1nc(NCc2ccccc2)c2ncn(C(C)C)c2n1 | cell-free assay | 0.5 µM | remaining signal | 94%
Cc1ccc(C(=O)NCc2ccsc2)cc1C#Cc1cn(C(C)C)c2ncnc(N)c12 | enzyme activity, inhibitor | 1 µM | activity vs control | -1%
COc1cc2nccc(Oc3ccc(NC(=O)c4c5n(n(-c6ccc(F)cc6)c4=O)CCCC5)cc3)c2cc1OC | enzyme activity, inhibitor | 0.1 µM | inhibition | 47%
O=C(Nc1cnn(-c2csc(C(=O)NC3COC3)c2)c1)Nc1c(F)cccc1Cl | enzyme activity, inhibitor | 5 µM | remaining activity | 86.2%
N#CC1(c2ccccn2)CCN(Cc2cc(C(=O)N3CCCC3)c(=O)n3ccccc23)CC1 | cell-free assay, competition with immobilised ligand | 1 µM | remaining binding | 86%
CC(C)(C)c1nc2c(s1)c1nc(N)ncc1c1ccc(NS(=O)(=O)c3c(F)cccc3F)c(F)c12 | enzyme activity, inhibitor, radiometric | 1 µM | remaining activity | 76%
O=C(O)c1cc(-c2ccc(C3CCNCC3)cc2)c2ccc(-c3ccc(C(F)(F)F)cc3)cc2c1 | cell-free assay, competition with immobilised ligand | 1 µM | remaining binding | 100%
CC(C)(O)[C@H]1CC[C@H](Nc2ccc3ncc(-c4cccc(C(F)(F)F)c4)n3n2)CC1 | enzyme activity, inhibitor | 1 µM | remaining activity | 83.5%
CCCCN(CCCC)C(=O)CN1C[C@H](c2cc(OC)c3c(c2)OCO3)[C@@H](C(=O)O)[C@@H]1CC(C)(C)CCC | cell-free assay, competition with immobilised ligand | 1 µM | remaining binding | 100%
CNC(=O)c1cc(Oc2ccc(NC(=O)Nc3ccc(Cl)c(C(F)(F)F)c3)cc2)ccn1 | cell-free assay | 0.5 µM | remaining signal | 43%
O=C(O)[C@H]1[C@H](Cn2nnc3ccccc3c2=O)CC[C@@H]1C(=O)c1ccc(OCCC2CCOCC2)cc1 | cell-free assay, competition with immobilised ligand | 1 µM | remaining binding | 81%
O=C1NC(=O)c2cc(Nc3ccc(F)cc3)c(Nc3ccc(F)cc3)cc21 | cell-free assay | 0.5 µM | remaining signal | 102%
Cc1cc(NC(=O)c2cccc(S(F)(F)(F)(F)F)c2)cc(-n2ccn3nc(-c4cccnc4)cc23)c1 | cell-free assay, competition with immobilised ligand | 1 µM | remaining binding | 82.3%
Cc1ccc(C(=O)Nc2ccc(CN3CCN(C)CC3)c(C(F)(F)F)c2)cc1C#Cc1cnc2cccnn12 | cell-free assay | 23.5 nM | remaining signal | 35%
